We go through eleven compounds from ChEMBL document CHEMBL3046420, “A new antifungal and cytotoxic C-methylated flavone glycoside from Picea neoveitchii” (2012).

Holding throughout (type): functional
Assay [1] concerns Pyricularia grisea. Briefly: Antifungal activity against Magnaporthe grisea assessed as mycelial growth inhibition at 100 ug/disk after 2 to 4 days by disk diffusion method relative to control. As to conditions: for zone of inhibition at 100 µg/disc: read-out: DIZ; for inhibition of growth at 100 µg/disc: read-out: GI. The gist of the method:
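Modified disc diffusion on PDA in 90 mm plates. Each 5 mm filter disc was loaded with 10 µL of a 10 mg/mL MeOH solution, air-dried and placed at the plate centre. Four 5 mm fungal plugs were set 20 mm from the disc. MeOH discs served as blank and carbendazim as positive control. Plates were incubated at 29 °C for 2–4 days. Inhibition zone (mm) was expressed as % of the carbendazim zone. Triplicate.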
Background: A growth-free zone around the sample is the usual read-out of agar diffusion tests.

Assay [2] concerns Thielaviopsis paradoxa. Briefly: Antifungal activity against Ceratocystis paradoxa assessed as mycelial growth inhibition at 100 ug/disc after 2 to 4 days by disk diffusion method relative to control. As to conditions: for zone of inhibition at 100 µg/disc: read-out: DIZ; for inhibition of growth at 100 µg/disc: read-out: GI. The gist of the method: (§1)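 Disc diffusion on PDA in 90 mm Petri plates. Sterile 5 mm filter paper discs were loaded with 10 µL of a 10 mg/mL MeOH solution, air-dried and set at the plate centre. Four 5 mm fungal plugs were placed inverted 20 mm from the disc. Plates were incubated at 29 °C for 2–4 days, until growth in the MeOH blank reached the centre. The inhibitory zone was measured in mm and expressed as % of the carbendazim zone. Triplicate.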

The subject of assay [3] is Athelia rolfsii. The experiment in a line: Antifungal activity against Athelia rolfsii assessed as mycelial growth inhibition at 100 ug/disk after 2 to 4 days by disk diffusion method relative to control. As to conditions: Agroathelia rolfsii; for zone of inhibition at 100 µg/disc: read-out: DIZ; for inhibition of growth at 100 µg/disc: read-out: GI. The method, boiled down: as §1

Assay [4] can be described thus: Cytotoxicity against Spodoptera litura cells assessed as growth inhibition at 20 mg/L after 24 hr by MTT assay relative to control. As to conditions: read-out: GI. The gist of the method:
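SL cells were grown in Grace's insect medium with 9% newborn calf serum at 27.5 °C and used in log phase. Cells were seeded in 96-well plates for 24 h, then exposed for 24 h to compound (DMSO stock diluted in medium); controls got 0.5% DMSO. MTT (0.5 mg/mL) was added for 4 h, formazan dissolved in DMSO, and A570 read. Three separate experiments.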
(Tetrazolium dyes change colour on reduction, which living cells bring about.)

Assay [5] has as its system Alternaria mali. The experiment in a line: Antifungal activity against Alternaria mali assessed as mycelial growth inhibition at 100 ug/disk after 2 to 4 days by disk diffusion method relative to control. As to conditions: for zone of inhibition at 100 µg/disc: read-out: DIZ; for inhibition of growth at 100 µg/disc: read-out: GI. The gist of the method: as §1

With `COc1cc([C@H]2Oc3c(O)cc(CCCO)cc3[C@@H]2CO)ccc1O[C@@H]1O[C@@H](C)[C@H](O)[C@@H](O)[C@H]1O` [MASSONIANOSIDE B], the zone of inhibition at 100 µg/disc in assay [1] is 7 mm; in assay [2], 5.6 mm; in assay [3], 0 mm; in assay [5], 8.8 mm. The inhibition of growth at 100 µg/disc in assay [1] is 37.6%; in assay [2] it was 21.8%; in assay [3] it was 0%; in assay [5], 88.9%. Further, the inhibition of growth at 20 µg/mL in assay [4] was 17.9%.
For the compound `O=c1c(O[C@@H]2O[C@H](CO)[C@@H](O)[C@H](O)[C@H]2O)c(-c2ccc(O[C@@H]3O[C@H](CO)[C@@H](O)[C@H](O)[C@H]3O)cc2)oc2cc(O)cc(O)c12`, the zone of inhibition at 100 µg/disc is 0 mm in assay [1], 0 mm in assay [2], 3.7 mm in assay [3] and 2.4 mm in assay [5]. For the same compound, the inhibition of growth at 100 µg/disc in assay [1] is 0%; in assay [2], 0%; in assay [3], 31.9%; in assay [5], 24.2%. In addition, in assay [4], the inhibition of growth at 20 µg/mL is 23.1%.
With `COC(=O)Nc1nc2ccccc2[nH]1` [CARBENDAZIM], the zone of inhibition at 100 µg/disc stood at 18.6 mm in assay [1], 25.7 mm in assay [2], 11.6 mm in assay [3] and 9.9 mm in assay [5]. In addition, the inhibition of growth at 100 µg/disc in assay [1], in assay [2], in assay [3] and in assay [5] was 100% in each case.
On to `O=C(/C=C/c1ccc(O)cc1)OC[C@H]1O[C@@H](Oc2c(-c3ccc(O)cc3)oc3cc(O)cc(O)c3c2=O)[C@H](O)[C@@H](O)[C@@H]1O` [TILIROSIDE], for which the zone of inhibition at 100 µg/disc in assay [1] amounted to 0 mm; in assay [2], 7.1 mm; in assay [3], 2.6 mm; in assay [5], 5.5 mm. Moreover, the inhibition of growth at 100 µg/disc was found to be 0% in assay [1], 27.6% in assay [2], 22.4% in assay [3] and 55.6% in assay [5]. Also, the inhibition of growth at 20 µg/mL in assay [4] is 65%.
As to `O=c1cc(-c2ccc(O)cc2)oc2cc(O[C@@H]3O[C@H](CO)[C@@H](O)[C@H](O)[C@H]3O)cc(O)c12` [APIGETRIN], the zone of inhibition at 100 µg/disc came out at 3.3 mm in assay [1], 0 mm in assay [2], 4.8 mm in assay [3] and 5.8 mm in assay [5]. For the same compound, the inhibition of growth at 100 µg/disc in assay [1] was determined as 17.7%; in assay [2], 0%; in assay [3] it was 41.4%; in assay [5], 58.6%. The inhibition of growth at 20 µg/mL in assay [4] came out at 7.8%.
`C[C@@H]1O[C@@H](OC[C@H]2O[C@@H](OC(=O)/C=C/c3ccccc3)[C@H](O)[C@@H](O)[C@@H]2O)[C@H](O)[C@H](O)[C@H]1O` [GLEDITSCHIASIDE A]: the zone of inhibition at 100 µg/disc in assay [1], in assay [2], in assay [3] and in assay [5] was 0 mm in each case. Besides, the inhibition of growth at 100 µg/disc in assay [1], in assay [2], in assay [3] and in assay [5] was 0% throughout. Further, the inhibition of growth at 20 µg/mL in assay [4] was 62.2%.
With `COc1c(-c2ccc(O[C@@H]3O[C@H](CO)[C@@H](O)[C@H](O)[C@H]3O)cc2)oc2c(O[C@@H]3O[C@H](CO)[C@@H](O)[C@H](O)[C@H]3O)c(O)c(C)c(O)c2c1=O`, the zone of inhibition at 100 µg/disc in assay [1] was determined as 5.7 mm; in assay [2], 0 mm; in assay [3], 4.8 mm; in assay [5], 4.3 mm. The inhibition of growth at 100 µg/disc is 30.6% in assay [1], 0% in assay [2], 41.4% in assay [3] and 43.4% in assay [5]. For the same compound, in assay [4], the inhibition of growth at 20 µg/mL is 64.4%.
In the case of `C=C(C)[C@H]1Cc2c(ccc3c2O[C@@H]2COc4cc(OC)c(OC)cc4[C@@H]2C3=O)O1` [ROTENONE], the inhibition of growth at 20 µg/mL in assay [4] was determined as 74.4%.
Regarding `O=c1ccc2ccc(O[C@@H]3O[C@H](CO)[C@@H](O)[C@H](O)[C@H]3O)cc2o1` [SKIMMIN], the zone of inhibition at 100 µg/disc stood at 0 mm in assay [1], 1.5 mm in assay [2], 2.8 mm in assay [3] and 0 mm in assay [5]. In addition, the inhibition of growth at 100 µg/disc worked out at 0% in assay [1], 5.8% in assay [2], 24.1% in assay [3] and 0% in assay [5]. In assay [4], the inhibition of growth at 20 µg/mL was 15.3%.
Regarding `COc1cc(CCCO)ccc1O[C@@H]1O[C@H](CO)[C@@H](O)[C@H](O)[C@H]1O` [DIHYDROCONIFERIN], the zone of inhibition at 100 µg/disc was determined as 8.6 mm in assay [1], 0 mm in assay [2], 0 mm in assay [3] and 3.1 mm in assay [5]. The inhibition of growth at 100 µg/disc in assay [1] turned out to be 46.2%; in assay [2], 0%; in assay [3], 0%; in assay [5], 31.3%. Besides, in assay [4], the inhibition of growth at 20 µg/mL worked out at 4%.
In the case of `COc1c(-c2ccc(O)cc2)oc2c(O[C@@H]3O[C@H](CO)[C@@H](O)[C@H](O)[C@H]3O)c(O)c(C)c(O)c2c1=O`, the zone of inhibition at 100 µg/disc in assay [1] was 7.6 mm; in assay [2], 6.2 mm; in assay [3], 9.4 mm; in assay [5], 7.2 mm. Also, the inhibition of growth at 100 µg/disc in assay [1] came to 40.9%; in assay [2], 24.1%; in assay [3] it was 81%; in assay [5], 72.7%. Besides, the inhibition of growth at 20 µg/mL in assay [4] was 62.5%.
